In ChEMBL document CHEMBL3244395, “Antimycotic imidazoles. 2. Synthesis and antifungal properties of esters of 1-[2-hydroxy(mercapto)-2-phenylethyl]-1H-imidazoles” (J Med Chem, 1978):
Activity calls are given as the source filed them. No cut-off for these calls is given here.

What was measured:
[1] = test system: Staphylococcus aureus; experiment: Antibacterial activity against Staphylococcus aureus ATCC 12600 assessed as lowest concentration required for total inhibition by broth microdilution assay; assay type: functional; settings: read-out: MIC100
Method in brief: (§1)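 Broth microdilution against the listed ATCC […] strains. The value is the lowest concentration giving total inhibition. "<" marks the lowest level tested, and ">" marks partial growth at that dilution.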

[2] = test system: Enterococcus faecalis; experiment: Antibacterial activity against Streptococcus faecalis ATCC 14506 assessed as lowest concentration required for total inhibition by broth microdilution assay; assay type: functional; settings: read-out: MIC100; method in brief: as §1
[3] = test system: Cutibacterium acnes; experiment: Antibacterial activity against Corynebacterium acnes ATCC 11828 assessed as lowest concentration required for total inhibition by broth microdilution assay; assay type: functional; settings: read-out: MIC100; method in brief: as §1
[4] = test system: Erysipelothrix rhusiopathiae; experiment: Antibacterial activity against Erysipelothrix insidiosa ATCC 19414 assessed as lowest concentration required for total inhibition by broth microdilution assay; assay type: functional; settings: read-out: MIC100; method in brief: as §1
[5] = test system: Pasteurella multocida; experiment: Antibacterial activity against Pasteurella multocida ATCC 19427 assessed as lowest concentration required for total inhibition by broth microdilution assay; assay type: functional; settings: read-out: MIC100; method in brief: as §1
[6] = Lipophilic-hydrophilic balance, Rm of the compound assessed as change in compound Rm to miconazole Rm by reverse-phase TLC method; assay type: physicochemical; settings: silicone oil-impregnated silica gel, MeCN-H2O-AcOH
[7] = test system: Nannizzia gypsea; experiment: Antifungal activity against Microsporum gypseum assessed as lowest concentration required for total inhibition broth dilution assay; assay type: functional; settings: read-out: MIC100
Method in brief: (§2)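 Broth dilution against dermatophytes, C. albicans ATCC 10231 and 14053, and C. neoformans. The end point is the lowest concentration with total inhibition. "<" marks the lowest level tested, and ">" marks partial growth at that dilution.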

[8] = test system: Epidermophyton floccosum; experiment: Antifungal activity against Epidermophyton floccosum assessed as lowest concentration required for total inhibition broth dilution assay; assay type: functional; settings: read-out: MIC100; method in brief: as §2
[9] = test system: Trichophyton mentagrophytes; experiment: Antifungal activity against Trichophyton mentagrophytes assessed as lowest concentration required for total inhibition broth dilution assay; assay type: functional; settings: read-out: MIC100; method in brief: as §2
[10] = test system: Candida albicans; experiment: Antifungal activity against Candida albicans ATCC 10231 assessed as lowest concentration required for total inhibition by broth dilution assay; assay type: functional; settings: read-out: MIC100; method in brief: as §2
[11] = test system: Candida albicans; experiment: Antifungal activity against Candida albicans ATCC 14053 assessed as lowest concentration required for total inhibition by broth dilution assay; assay type: functional; settings: read-out: MIC100; method in brief: as §2
[12] = test system: Cryptococcus neoformans; experiment: Antifungal activity against Cryptococcus neoformans assessed as lowest concentration required for total inhibition by broth dilution assay; assay type: functional; settings: read-out: MIC100; method in brief: as §2
[13] = test system: Candida albicans; experiment: Antifungal activity against Candida albicans in mouse vaginal infection model compound applied intravaginally as 2% formulation in an aqueous propylene glycol cream for 4 days bid; assay type: functional, organism-based; settings: Vagina
Method in brief: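 Mice with vaginal C. albicans infection, following Wildfeuer's method. The compound was applied intravaginally as a 2% formulation in an aqueous propylene glycol cream, twice daily for 4 days. Read-out was animals cured over total number infected.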

SMILES	MIC [1] [µg/mL]	MIC [2] [µg/mL]	MIC [3] [µg/mL]	MIC [4] [µg/mL]	MIC [5] [µg/mL]	deltaRm [6]	MIC [7] [µg/mL]	MIC [8] [µg/mL]	MIC [9] [µg/mL]	MIC [10] [µg/mL]	MIC [11] [µg/mL]	MIC [12] [µg/mL]	Activity [13]
O=C(SC(Cn1ccnc1)c1ccc(Cl)cc1Cl)c1ccccc1Cl.O=[N+]([O-])O (centres undefined)	10	30	> 100	100	1	-0.35	10	< 0.1	10	30	30	< 1	
Cc1ccc(C(=O)SC(Cn2ccnc2)c2ccc(Cl)cc2Cl)cc1.O=[N+]([O-])O (centres undefined)						-0.09	30	< 0.1	10	10	10	< 1	
CCCCCOC(=S)SC(Cn1ccnc1)c1ccc(Cl)cc1.O=C(O)C(=O)O (centres undefined)						0.22	3	0.3	10	30	30	3	
O=C(Cc1ccccc1)SC(Cn1ccnc1)c1ccc(Cl)cc1Cl.O=[N+]([O-])O (centres undefined)						-0.43	30	< 0.1	30	100	100	< 1	
O=C(Sc1ccccc1)SC(Cn1ccnc1)c1ccc(Cl)cc1Cl.O=[N+]([O-])O (centres undefined)	10	30	> 100	100	3	-0.02	3	< 0.1	10	100	100	< 1	
CC(C)(C)c1ccc(C(=O)OC(Cn2ccnc2)c2ccc(Cl)cc2Cl)cc1.O=C(O)C(=O)O (centres undefined)						0.16	10	1	10	10	10	3	
O=C(Cc1ccc(Cl)cc1)SC(Cn1ccnc1)c1ccc(Cl)cc1Cl.O=[N+]([O-])O (centres undefined)							> 30	< 0.1	30	100	100	< 1	
O=C(Cc1ccc(F)cc1)SC(Cn1ccnc1)c1ccc(Cl)cc1Cl.O=[N+]([O-])O (centres undefined)							30	< 0.1	30	100	100	< 1	
O=C(/C=C/c1ccc(Cl)cc1)OC(Cn1ccnc1)c1ccc(Cl)cc1Cl.O=[N+]([O-])O (centres undefined)							10	< 0.1	10	> 300	> 300	< 1	
O=C(/C=C/c1ccccc1)SC(Cn1ccnc1)c1ccc(Cl)cc1Cl.O=[N+]([O-])O (centres undefined)						-0.08	30	< 0.1	10	10	10	< 1	

Continued, in another order:

MIC [1] [µg/mL]	MIC [2] [µg/mL]	MIC [3] [µg/mL]	MIC [4] [µg/mL]	MIC [5] [µg/mL]	deltaRm [6]	MIC [7] [µg/mL]	MIC [8] [µg/mL]	MIC [9] [µg/mL]	MIC [10] [µg/mL]	MIC [11] [µg/mL]	MIC [12] [µg/mL]	SMILES	Activity [13]
					-0.39	100	< 0.1	30	300	300	3	O=C(OC(Cn1ccnc1)c1ccc(Cl)cc1Cl)c1ccc(Cl)cc1.O=[N+]([O-])O (centres undefined)	inactive
					0.1	10	< 0.1	10	30	30	< 1	CCCCCCCC(=O)OC(Cn1ccnc1)c1ccc(Cl)cc1Cl.O=[N+]([O-])O (centres undefined)	inactive
					-0.14	10	< 0.1	10	100	30	< 0.3	CC(C)OC(=S)SC(Cn1ccnc1)c1ccc(Cl)cc1Cl.O=[N+]([O-])O (centres undefined)	
1	30	100	10	1	0.82	30	< 0.1	10	> 300	> 300	< 1	CCCCCCCCOC(=O)SC(Cn1ccnc1)c1ccc(Cl)cc1Cl.O=[N+]([O-])O (centres undefined)	
						100	1	100	300	300	10	CC(=O)SC(Cn1ccnc1)c1ccc(Cl)cc1Cl.O=[N+]([O-])O (centres undefined)	
						30	< 0.1	30	300	300	3	CCCSC(=O)OC(Cn1ccnc1)c1ccc(Cl)cc1Cl.O=C(O)C(=O)O (centres undefined)	
